Compounds with a hit are over-represented: about 1% of the library has one in this group of screens.
GSIS activator: GLuc luminescence reporter in INS-1E cells, primary screen for activators of glucose-dependent secretion of insulin; INS-1E GLuc reporter insulin secretion, 2-3 h; activation, % at 16.6 µM; actives 0.61% (n = 370,000);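 active = lowest replicate activation of at least 40%, so every replicate reaches that level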;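 also: 0% = median of neutral control wells and 100% = median of IBMX positive control wells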
GAA850 FXN act: FXN promoter activators, primary screen, cell-based, luciferase luminescence, HEK293 lucGAA850; HEK293 lucGAA850 FXN promoter luciferase reporter, 24 h; percent of 10 µM SAHA response; activation, % at 6 µM; actives 0.56% (n = 360,000); AID 540364, 2011;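 active = activation above the average of all compounds screened plus 3 SD, cutoff fixed separately per campaign, cut at about 7.5% in these data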;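 also: 0% = DMSO wells and 100% = 10 µM SAHA wells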
XiGFP reactiv: activators of inactive X chromosome reactivation, primary screen, imaging, XiGFP fibroblasts, GFP high-content imaging, set 2; activation, % at 7.58 µM; XiGFP mouse fibroblasts, % GFP-positive cells imaging, 3 d; cells co-treated with 5-aza-dC sensitizer; scaled so ellipticine positive control = 100%; AID 743238, 2013; actives 0.055% (n = 360,000);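 active = mean normalized replicate activation at least 10% and every replicate at or above 10%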;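 also: 0% = median of on-plate neutral control wells and 100% = ellipticine 6 µM median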
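Schedule: 3 d treatment, 15 min room-temperature fixation; system: 68-5-11 XiGFP fibroblast line; buffer or medium: DMEM plus 5-aza-dC sensitizer; control set: ellipticine 6 µM positive control; compound: one concentration, pinned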
CaV13 ICDI inh: Disruptors of the CACNA1D IQ motif to Ca2+-dependent inactivation inhibitor domain association, primary screening, Förster resonance energy transfer in intact living … | HEK cells, CFP/YFP FRET ICDI-IQ, plate reader, 10 min; percent FRET-ratio fall versus neutral wells | actives 0.098% (n = 340,000) | inhibition, % at 12.3 µM;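 active = mean replicate inhibition of at least 30% and at least 1% of replicates passing that level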;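 also: 0% = median of the neutral control wells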
* = called active by the depositor.

C[C@H]1CCCCO[C@H](CN(C)C(=O)CCCN(C)C)[C@@H](C)CN([C@@H](C)CO)C(=O)c2cc(NC(=O)c3ccncc3)ccc2O1 was read as GSIS activator 1 and XiGFP reactiv 0.
Screening CCOC(=O)C1C(=O)C=C(c2cccs2)CC1c1ccccc1 (configuration not stated) returned GAA850 FXN act -1, XiGFP reactiv 0 and CaV13 ICDI inh -13.
`Cc1cc(C)c2c(C)nn(C3CCCCC3)c2n1` gave GSIS activator 71* and GAA850 FXN act 2.
For COC(=O)C[C@H]1C[C@@H]2c3cc(NC(=O)Nc4ccc(OC)cc4)ccc3O[C@@H]2[C@H](CO)O1 the results were GSIS activator -5 and XiGFP reactiv 0.
`C/C(=N\NC(=S)NC(C)C)c1ccccc1` gave GSIS activator 54*, GAA850 FXN act 1, XiGFP reactiv 0 and CaV13 ICDI inh -6.
`CCn1c(O)c(/C=C2\C=NN=C2c2ccccc2)sc1=S` gave GSIS activator -5, GAA850 FXN act 0, XiGFP reactiv 0 and CaV13 ICDI inh -1.
For CCOc1ccc(C(=O)Nc2ccc(NC(=O)c3ccco3)c(Cl)c2)cc1Cl the results were GAA850 FXN act -2.
Screening COc1ccc(C2=NOC(C(=O)Nc3cccnc3)C2)cc1OC (configuration not stated) returned GSIS activator 75*, GAA850 FXN act 3, XiGFP reactiv 0 and CaV13 ICDI inh -6.
For CCOC1=NN(c2ncc(C(F)(F)F)cc2Cl)C(=O)C1 the results were GSIS activator 18, GAA850 FXN act 0, XiGFP reactiv 0 and CaV13 ICDI inh 34*.
COc1ccccc1NS(=O)(=O)c1cc(NC(=O)CCNC(C)=O)ccc1C was read as GSIS activator 9, GAA850 FXN act 0, XiGFP reactiv 0 and CaV13 ICDI inh 151*.
CCN(CC)CCOC(=O)c1ccc(N/C=C(/C#N)c2nc(-c3ccc(OC)c(OC)c3)cs2)cc1 was read as GSIS activator 56*, GAA850 FXN act 2, XiGFP reactiv 0 and CaV13 ICDI inh -6.
Screening Cc1oc(/N=C/c2ccc(O)cc2O)c(C#N)c1C returned GSIS activator 11, GAA850 FXN act 1, XiGFP reactiv 0 and CaV13 ICDI inh active.
For O=C(O)c1ccc(S(=O)(=O)N2CCC3(CC2)CC(=O)c2ccccc2O3)cc1 the results were GSIS activator 50*, GAA850 FXN act 2, XiGFP reactiv 0 and CaV13 ICDI inh -7.
CCSc1ccc(C(=O)Nc2ccc(Br)cn2)cc1[N+](=O)[O-] was read as GSIS activator -1, GAA850 FXN act -1, XiGFP reactiv 0 and CaV13 ICDI inh -5.
C[C@@H]1CCCCO[C@@H](CN(C)C(=O)CCCN(C)C)[C@H](C)CN([C@@H](C)CO)C(=O)c2cc(NC(=O)c3ccncc3)ccc2O1 was read as GSIS activator 29 and XiGFP reactiv 0.
Screening Cc1ccc(CNC(=O)c2cccc3c2C(=O)c2ccc(N4CCCCC4)cc2S3(=O)=O)cc1 returned GSIS activator -2, GAA850 FXN act 1, XiGFP reactiv 0 and CaV13 ICDI inh -41.
`NC(=O)C1CCN(c2nc(-c3ccccc3)nc3ccccc23)CC1` gave GSIS activator 58*, GAA850 FXN act 0 and CaV13 ICDI inh -7.
`CN1C(=O)c2cccc3c(S(=O)(=O)N(C)C)ccc1c23` gave GSIS activator 22, GAA850 FXN act 2, XiGFP reactiv 0 and CaV13 ICDI inh -7.
For CCCC#Cc1cnc2c(c1)C(=O)N([C@@H](C)CO)C[C@@H](C)[C@@H](CN(C)C(=O)C1CCCCC1)O2 the results were GSIS activator -11 and XiGFP reactiv 0.
O=C(C[C@@H]1C[C@@H]2c3cc(NC(=O)CC4CC4)ccc3O[C@@H]2[C@@H](CO)O1)NCC1CC1 was read as GSIS activator 5 and XiGFP reactiv 0.
For CN(C)c1ccc(/C=N/NC(=O)c2ccccc2Cl)cc1 the results were GSIS activator 52*, GAA850 FXN act -3, XiGFP reactiv 1 and CaV13 ICDI inh 2.
`CC1(C)CC(=O)C(C=Nc2cccnc2/N=C/C2=C(O)CC(C)(C)CC2=O)=C(O)C1` gave GSIS activator -4, GAA850 FXN act 2, XiGFP reactiv 0 and CaV13 ICDI inh 129*.
CO[C@H]1CN(C)C(=O)c2cc(NC(C)=O)ccc2OC[C@@H](C)N(C(=O)C2CC2)C[C@@H]1C was read as GSIS activator -5 and XiGFP reactiv -1.
Screening CCOc1ccc(C(=O)NCC(=O)OCCCC(=O)c2ccc(F)cc2)cc1OCC returned GSIS activator 45*, GAA850 FXN act 1, XiGFP reactiv 0 and CaV13 ICDI inh -6.
Screening COc1ccc(CN(C)C[C@H]2Oc3ccc(NC(=O)NC(C)C)cc3C(=O)N([C@H](C)CO)C[C@H]2C)cc1 returned GSIS activator -6 and XiGFP reactiv 0.
`Cc1cccc(C)c1-n1nnnc1C1(C)CCC(=O)N1Cc1cccs1` (configuration not stated) gave GSIS activator 53*, XiGFP reactiv 0 and CaV13 ICDI inh -6.
Screening O=C(O)c1cccc(NC(=O)c2cn(-c3ccccc3)nc2-c2cccc(Br)c2)c1 returned GSIS activator -10, GAA850 FXN act -1, XiGFP reactiv 0 and CaV13 ICDI inh 69*.
For CCCCCCC1CCC(C(=O)Nn2c(C)nc3ccccc3c2=O)CC1 (configuration not stated) the results were GSIS activator 69*, GAA850 FXN act 0 and CaV13 ICDI inh -5.
`COc1ccc(S(=O)(=O)Nc2ccc3c(c2)CC(=O)N([C@@H](C)CO)C[C@H](C)[C@H](CN(C)S(=O)(=O)c2ccccc2)O3)cc1` gave GSIS activator 5 and XiGFP reactiv -1.
`COc1ccc(/C=C2\SC(=NCc3ccccc3)N(Cc3ccccc3)C2=O)cc1OC` gave GSIS activator 16, GAA850 FXN act 5 and CaV13 ICDI inh -5.
For CCCCC(=O)Nc1ccc(C(=O)NNC(=O)c2ccc(C)c(Br)c2)cc1 the results were GSIS activator 64*, GAA850 FXN act 0, XiGFP reactiv 0 and CaV13 ICDI inh -3.
For CCc1onc(C)c1C(=O)Nc1ccc(N2CCOCC2)cc1 the results were GSIS activator 41*, GAA850 FXN act 1, XiGFP reactiv 0 and CaV13 ICDI inh -15.
Cc1ncc(CSc2nccc(=O)[nH]2)c(CO)c1O was read as GSIS activator 81*, GAA850 FXN act 0, XiGFP reactiv 0 and CaV13 ICDI inh -14.
`COc1ccc(CNC(=O)CCCn2c(=O)c3cccn3c3cccnc32)cc1` gave GSIS activator 14, GAA850 FXN act 0, XiGFP reactiv 0 and CaV13 ICDI inh -12.
For COC(=O)c1ccc(CN2CC(=O)N3[C@H](CO)[C@H](c4ccc(-c5ccccc5)cc4)[C@H]3C2)cc1 the results were GSIS activator -21 and XiGFP reactiv 0.
